Where only a bound is given, the exact number is not on record here.

By IC50 is commonly meant the concentration needed to halve the response being measured.

Holding throughout (assay type): functional
The species named for assay [1] is Rattus norvegicus. Briefly: Inhibitory concentration against evoked synaptic field potential of CA1 neurons in absence of quisqualic acid from rat hippocampus. The method in brief:
(§1)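 Transverse 500-µm hippocampal slices from 30–100-day-old male Sprague-Dawley rats, submerged in oxygenated medium at 34 °C. Field potentials evoked by stimulating the Schaffer collaterals. Compound started at a subthreshold level and doubled every 4 min until the response fell >70% or exceeded 10 mM. IC50 was interpolated from fractional peak amplitude versus log concentration. Sequence included a 16 µM L-quisqualate exposure between tests.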

Assay [2] is filed under the species Rattus norvegicus. Nature of the assay: Inhibitory concentration against evoked synaptic field potential of CA1 neurons in presence of 16 uM quisqualic acid from rat hippocampus. The method, boiled down:
as §1

The species named for assay [3] is Rattus norvegicus. Briefly: Sensitization effect was determined.

`CN1C(=O)C=C(C[C@H](N)C(=O)O)C1=O`: the IC50 in the assay filed under Rattus norvegicus [1] (Rattus norvegicus) worked out at 95 µM; in the assay listed under Rattus norvegicus [2] (Rattus norvegicus) it was 6.8 µM. Moreover, in the assay filed under Rattus norvegicus [3], the Sensitisation came out at 14.
Regarding `N[C@@H](CC1=CC(=O)N(CC(=O)O)C1=O)C(=O)O`, the Sensitisation in the assay filed under Rattus norvegicus [3] is reported as 7.7.
For the compound `N[C@@H](CC1CC(=O)NC1=O)C(=O)O` (stereo in doubt; 5a), the IC50 in the assay listed under Rattus norvegicus [1] and in the assay filed under Rattus norvegicus [2] was greater than 10000 µM in each case.
Take `N[C@@H](Cn1oc(=O)[nH]c1=O)C(=O)O` [QUISQUALATE]: the IC50 in the assay listed under Rattus norvegicus [1] (Rattus norvegicus) is 3.9 µM; in the assay filed under Rattus norvegicus [2] (Rattus norvegicus), 2.9 µM. In the assay filed under Rattus norvegicus [3], the Sensitisation came to 1.3.
As to `N[C@@H](CC1CC(=O)NC1=O)C(=O)O` (stereo in doubt; 5b), the IC50 in the assay listed under Rattus norvegicus [1] worked out at 9200 µM; in the assay listed under Rattus norvegicus [2], 6800 µM. In addition, the Sensitisation in the assay filed under Rattus norvegicus [3] was found to be 1.3.
On to `N[C@@H](CC1=CC(=O)NC1=O)C(=O)O`, for which the IC50 in the assay filed under Rattus norvegicus [1] (Rattus norvegicus) was determined as 21 µM; in the assay listed under Rattus norvegicus [2] (Rattus norvegicus), 9.5 µM. In addition, the Sensitisation in the assay filed under Rattus norvegicus [3] is 2.2.
Turning to `N[C@@H](CCP(=O)(O)O)C(=O)O`, the IC50 in the assay filed under Rattus norvegicus [1] (Rattus norvegicus) was 1800 µM; in the assay filed under Rattus norvegicus [2] (Rattus norvegicus) it was 55 µM. Further, the Sensitisation in the assay filed under Rattus norvegicus [3] is listed as 33.
For `N[C@H](CCP(=O)(O)O)C(=O)O` the same measures were 2600 µM, 152 µM and 17.
For `N[C@H](Cn1oc(=O)[nH]c1=O)C(=O)O` the same measures were 78 µM, 10 µM and 7.5.
`NC(CN1CC(=O)NC1=O)C(=O)O` (configuration not stated): the half-inhibitory concentration (IC50) in the assay filed under Rattus norvegicus [1] (Rattus norvegicus) came out at 1.4 µM; in the assay filed under Rattus norvegicus [2] (Rattus norvegicus), 0.8 µM. Besides, the Sensitisation in the assay listed under Rattus norvegicus [3] stood at 1.7.

The values are drawn from ChEMBL document CHEMBL1126108, “Quisqualic acid analogues: synthesis of beta-heterocyclic 2-aminopropanoic acid derivatives and their activity at a novel quisqualate-sensitized site” (J Med Chem, 1992).
